We go through 13 compounds from BindingDB's records for doi:10.1016/j.bmcl.2005.08.013 (Kosan Biosciences, 2005).

The structures appear in SMILES notation. A value given as a limit tells only on which side of the number the result lay.

The target of the assay is Heat shock protein HSP 90-alpha (Homo sapiens, UniProt P07900). Description: Binding affinity for human heat shock protein 90 in scintillation proximity assay. The essentials: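 Purified full-length human Hsp90 was used as the target protein. Binding was measured by scintillation proximity assay.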
(In general: Scintillation proximity formats need no separation of bound from free tracer.)
What is called Kd is the constant that tells how readily two partners part at equilibrium. In turn, `CO[C@H]1C=CC=C(C)C(=O)Nc2cc(O)c(N=CCN(C)C)c(c2O)C[C@@H](C)C[C@H](OC)[C@H](O)[C@@H](C)/C=C(\C)[C@@H]1OC(=O)NCCO` [(2-Hydroxy-ethyl)-carbamic acid (4E,6Z)-(13S,14S,17R,19S)-19-(2-dimethylamino-ethylamino)-13-(S)-hydroxy-8,14-dimethoxy-4,12,16-trimethyl-10-(R)-methyl-3,20,22-trioxo-2-aza-bicyclo[16.3.1]docosa-1(21),4,6,10,18-pentaen-9-yl ester] registered a Kd above 100 µM.

Compound `CO[C@H]1C=CC=C(C)C(=O)Nc2cc(O)c(N=CCN(C)C)c(c2O)C[C@@H](C)C[C@H](OC)[C@H](O)[C@@H](C)/C=C(\C)[C@@H]1OC(=O)c1cnc[nH]1` [3H-Imidazole-4-carboxylic acid (E)-(8R,10R,15S,20S)-19-(2-dimethylamino-ethylamino)-13-(S)-hydroxy-8,14-dimethoxy-4,12,16-trimethyl-10-(S)-methyl-3,20,22-trioxo-2-aza-bicyclo[16.3.1]docosa-1(21),4,6,10,18-pentaen-9-yl ester] displayed a Kd above 100 µM.

For the compound `CO[C@H]1C=CC=C(C)C(=O)Nc2cc(O)c(N=CCN(C)C)c(c2O)C[C@@H](C)C[C@H](OC)[C@H](O)[C@@H](C)/C=C(\C)[C@@H]1OC(=O)NN` [Hydrazinecarboxylic acid (4E,6Z)-(13S,14S,17R,19S)-19-(2-dimethylamino-ethylamino)-13-(S)-hydroxy-8,14-dimethoxy-4,12,16-trimethyl-10-(R)-methyl-3,20,22-trioxo-2-aza-bicyclo[16.3.1]docosa-1(21),4,6,10,18-pentaen-9-yl ester], the Kd is above 100 µM.

Compound `CO[C@H]1C=CC=C(C)C(=O)Nc2cc(O)c(N3CCC3)c(c2O)C=C(C)C[C@H](OC)[C@H](O)[C@@H](C)/C=C(\C)[C@@H]1OC(=O)NO` [Geldanamycin derivative] yielded a Kd above 100 µM.

`CO[C@H]1C=CC=C(C)C(=O)Nc2cc(O)c(N=CCN(C)C)c(c2O)C[C@@H](C)C[C@H](OC)[C@H](O)[C@@H](C)/C=C(\C)[C@@H]1OC(=O)N(C)N` [N-Methyl-hydrazinecarboxylic acid (4E,6Z)-(13S,14S,17R,19S)-19-(2-dimethylamino-ethylamino)-13-(S)-hydroxy-8,14-dimethoxy-4,12,16-trimethyl-10-(R)-methyl-3,20,22-trioxo-2-aza-bicyclo[16.3.1]docosa-1(21),4,6,10,18-pentaen-9-yl ester] returned a Kd above 100 µM.

On to `CO[C@H]1C=CC=C(C)C(=O)Nc2cc(O)c(N=CCN(C)C)c(c2O)C[C@@H](C)C[C@H](OC)[C@H](O)[C@@H](C)/C=C(\C)[C@@H]1OC(=O)NCC(N)=O` [Carbamoylmethyl-carbamic acid (4E,6Z)-(13S,14S,17R,19S)-19-(2-dimethylamino-ethylamino)-13-(S)-hydroxy-8,14-dimethoxy-4,12,16-trimethyl-10-(R)-methyl-3,20,22-trioxo-2-aza-bicyclo[16.3.1]docosa-1(21),4,6,10,18-pentaen-9-yl ester], for which the Kd was above 100 µM.

Take `CO[C@H]1C=CC=C(C)C(=O)Nc2cc(O)c(N=CCN(C)C)c(c2O)C[C@@H](C)C[C@H](OC)[C@H](O)[C@@H](C)/C=C(\C)[C@@H]1OC(=O)NCCN(C)C` [(2-Dimethylamino-ethyl)-carbamic acid (4E,6Z)-(13S,14S,17R,19S)-19-(2-dimethylamino-ethylamino)-13-(S)-hydroxy-8,14-dimethoxy-4,12,16-trimethyl-10-(R)-methyl-3,20,22-trioxo-2-aza-bicyclo[16.3.1]docosa-1(21),4,6,10,18-pentaen-9-yl ester]: the Kd is above 100 µM.

Compound `CO[C@H]1C=CC=C(C)C(=O)Nc2cc(O)c(N3CCC3)c(c2O)C=C(C)C[C@H](OC)[C@H](O)[C@@H](C)/C=C(\C)[C@@H]1OC(=O)NN` [Hydrazinecarboxylic acid (4E,6Z)-(13S,14S,17R,19S)-19-azetidin-1-yl-13-(S)-hydroxy-8,14-dimethoxy-4,12,16-trimethyl-10-(R)-methyl-3,20,22-trioxo-2-aza-bicyclo[16.3.1]docosa-1(21),4,6,10,18-pentaen-9-yl ester] came in with a Kd above 100 µM.

`CO[C@H]1C=CC=C(C)C(=O)Nc2cc(O)c(N=CCN(C)C)c(c2O)C[C@@H](C)C[C@H](OC)[C@H](O)[C@@H](C)/C=C(\C)[C@@H]1OC(=O)c1ccc[nH]1` [1H-Pyrrole-2-carboxylic acid (E)-(8R,10R,15S,20S)-19-(2-dimethylamino-ethylamino)-13-(S)-hydroxy-8,14-dimethoxy-4,12,16-trimethyl-10-(S)-methyl-3,20,22-trioxo-2-aza-bicyclo[16.3.1]docosa-1(21),4,6,10,18-pentaen-9-yl ester]: the Kd was above 100 µM.

For the compound `CO[C@H]1C=CC=C(C)C(=O)Nc2cc(O)c(N=CCF)c(c2O)C[C@@H](C)C[C@H](OC)[C@H](O)[C@@H](C)/C=C(\C)[C@@H]1OC(=O)NN` [Hydrazinecarboxylic acid (4E,6Z)-(13S,14S,17R,19S)-19-(2-fluoro-ethylamino)-13-(S)-hydroxy-8,14-dimethoxy-4,12,16-trimethyl-10-(R)-methyl-3,20,22-trioxo-2-aza-bicyclo[16.3.1]docosa-1(21),4,6,10,18-pentaen-9-yl ester], the Kd is above 100 µM.

`CONC(=O)O[C@H]1/C(C)=C/[C@H](C)[C@@H](O)[C@@H](OC)C[C@H](C)Cc2c(O)c(cc(O)c2N=CCN(C)C)NC(=O)C(C)=CC=C[C@@H]1OC` [Geldanamycin derivative]: the Kd was above 100 µM.

For `CNC(=O)O[C@H]1/C(C)=C/[C@H](C)[C@@H](O)[C@@H](OC)C[C@H](C)Cc2c(O)c(cc(O)c2N=CCN(C)C)NC(=O)C(C)=CC=C[C@@H]1OC` [Methyl-carbamic acid (4E,6Z)-(13S,14S,17R,19S)-19-(2-dimethylamino-ethylamino)-13-(S)-hydroxy-8,14-dimethoxy-4,12,16-trimethyl-10-(R)-methyl-3,20,22-trioxo-2-aza-bicyclo[16.3.1]docosa-1(21),4,6,10,18-pentaen-9-yl ester], the Kd was above 100 µM.

`CO[C@H]1C=CC=C(C)C(=O)Nc2cc(O)c(N=CCF)c(c2O)C[C@@H](C)C[C@H](OC)[C@H](O)[C@@H](C)/C=C(\C)[C@@H]1OC(=O)NO` [Geldanamycin derivative]: the Kd was above 100 µM.
